Experimental data from PMC11904481 (ESMO Open, 2025).
Values joined by “and” are separate entries in the source; they are usually repeats but may differ in a detail not shown here. Equal entries are not always repeated.

Test system: patients with locally advanced unresectable or metastatic, relapsed and/or refractory nonhematological malignancies
Experiment: Phase I safety: adverse events
Format: in vivo, human
In short: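 Adverse events were graded by NCI CTCAE v4.03 across three i.v. schedules of the test compound (0.45-11.3 mg/kg; weekly per 28-day cycle, or days 1, 4, 8 ±11, 15 per 21-day cycle). Special-interest events covered retinal dysfunction symptoms and documented retinal disorders. Clustered signs were grouped as 'infusion reaction'. QTc was calculated with the Fridericia correction.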

[1] = schedule 3 cohort 5, 11.3 mg/kg
[2] = schedule 3 cohort 6, 11.3 mg/kg
[3] = schedules 1/2 cohort 1, 0.45 mg/kg

O=C1Nc2cc3[nH]nc(-c4ccncc4)c3cc2CN1Cc1ccccc1 [KO-947]
6 (22) n (%): AESI: Subretinal fluid (schedule 3 total N = 27) | Treatment-related TEAE: Dermatitis acneiform (schedule 3 total N = 27) | Treatment-related TEAE: Diarrhea (schedule 3 total N = 27) | Treatment-related TEAE: Infusion-related reaction (schedule 3 total N = 27) | Treatment-related TEAE: Subretinal fluid (schedule 3 total N = 27)
1 (11) n (%): AESI: Macular edema (schedule 3 cohort 3, 6.4 mg/kg) | AESI: Photopsia (schedule 3 cohort 3, 6.4 mg/kg) | AESI: Retinal detachment (schedule 3 cohort 3, 6.4 mg/kg) | Treatment-related TEAE: Diarrhea (schedule 3 cohort 3, 6.4 mg/kg) | Treatment-related TEAE: Dyspepsia (schedule 3 cohort 3, 6.4 mg/kg) | Treatment-related TEAE: Macular edema (schedule 3 cohort 3, 6.4 mg/kg) | Treatment-related TEAE: Photopsia (schedule 3 cohort 3, 6.4 mg/kg) | Treatment-related TEAE: Retinal detachment (schedule 3 cohort 3, 6.4 mg/kg)
7 patients: dose reductions due to toxicity (all schedules)
136 n: Total number of treatment-related TEAEs (schedule 3 total N = 27)
0 n (%): AESI: Blurred vision (schedule 3 cohort 1, 3.6 mg/kg) | AESI: Detachment of retinal pigment epithelium (schedule 3 cohort 1, 3.6 mg/kg) | AESI: Macular edema (schedule 3 cohort 1, 3.6 mg/kg) | AESI: Photopsia (schedule 3 cohort 1, 3.6 mg/kg) | AESI: Retinal detachment (schedule 3 cohort 1, 3.6 mg/kg) | Treatment-related TEAE: Blurred vision (schedule 3 cohort 1, 3.6 mg/kg) | Treatment-related TEAE: Dermatitis acneiform (schedule 3 cohort 1, 3.6 mg/kg) | Treatment-related TEAE: Diarrhea (schedule 3 cohort 1, 3.6 mg/kg) | Treatment-related TEAE: Dyspepsia (schedule 3 cohort 1, 3.6 mg/kg) | Treatment-related TEAE: Infusion-related reaction (schedule 3 cohort 1, 3.6 mg/kg) | Treatment-related TEAE: Macular edema (schedule 3 cohort 1, 3.6 mg/kg) | Treatment-related TEAE: Photopsia (schedule 3 cohort 1, 3.6 mg/kg) | Treatment-related TEAE: QTc prolongation (schedule 3 cohort 1, 3.6 mg/kg) | Treatment-related TEAE: Retinal detachment (schedule 3 cohort 1, 3.6 mg/kg) | AESI: Blurred vision (schedule 3 cohort 2, 4.8 mg/kg) | AESI: Detachment of retinal pigment epithelium (schedule 3 cohort 2, 4.8 mg/kg) | AESI: Macular edema (schedule 3 cohort 2, 4.8 mg/kg) | AESI: Photopsia (schedule 3 cohort 2, 4.8 mg/kg) | AESI: Vitreous floaters (schedule 3 cohort 2, 4.8 mg/kg) | Treatment-related TEAE: Blurred vision (schedule 3 cohort 2, 4.8 mg/kg) | Treatment-related TEAE: Dermatitis acneiform (schedule 3 cohort 2, 4.8 mg/kg) | Treatment-related TEAE: Dyspepsia (schedule 3 cohort 2, 4.8 mg/kg) | Treatment-related TEAE: Infusion-related reaction (schedule 3 cohort 2, 4.8 mg/kg) | Treatment-related TEAE: Macular edema (schedule 3 cohort 2, 4.8 mg/kg) | Treatment-related TEAE: Photopsia (schedule 3 cohort 2, 4.8 mg/kg) | Treatment-related TEAE: QTc prolongation (schedule 3 cohort 2, 4.8 mg/kg) | Treatment-related TEAE: Vitreous floaters (schedule 3 cohort 2, 4.8 mg/kg) | AESI: Detachment of retinal pigment epithelium (schedule 3 cohort 3, 6.4 mg/kg) | AESI: Vitreous floaters (schedule 3 cohort 3, 6.4 mg/kg) | Treatment-related TEAE: Dermatitis acneiform (schedule 3 cohort 3, 6.4 mg/kg) | Treatment-related TEAE: QTc prolongation (schedule 3 cohort 3, 6.4 mg/kg) | Treatment-related TEAE: Vitreous floaters (schedule 3 cohort 3, 6.4 mg/kg) | AESI: Subretinal fluid (schedule 3 cohort 4, 7.2 mg/kg) | AESI: Vitreous floaters (schedule 3 cohort 4, 7.2 mg/kg) | Treatment-related TEAE: QTc prolongation (schedule 3 cohort 4, 7.2 mg/kg) | Treatment-related TEAE: Subretinal fluid (schedule 3 cohort 4, 7.2 mg/kg) | Treatment-related TEAE: Vitreous floaters (schedule 3 cohort 4, 7.2 mg/kg) | AESI: Macular edema [2] | AESI: Retinal detachment [2] | AESI: Vitreous floaters [2] | Treatment-related TEAE: Diarrhea [2] | Treatment-related TEAE: Dyspepsia [2] | Treatment-related TEAE: Macular edema [2] | Treatment-related TEAE: Retinal detachment [2] | Treatment-related TEAE: Vitreous floaters [2] | AESI: Blurred vision [3] | AESI: Eye disorders [3] | AESI: Macular edema [3] | AESI: Retinal edema [3] | AESI: Subretinal fluid [3] | AESI: Vitreous floaters [3] | Patients with ≥1 AESI [3]
9 n: Total number of treatment-related TEAEs (schedule 3 cohort 2, 4.8 mg/kg) | Total number of treatment-related TEAEs [2]
3 n: AESI: Total number of AEs [2]
2 (33) n (%): AESI: Macular edema [1] | Treatment-related TEAE: Diarrhea [1] | Treatment-related TEAE: Infusion-related reaction [1] | Treatment-related TEAE: Macular edema [1]
50 n: Total number of treatment-related TEAEs [1] | AESI: Total number of AEs (schedule 3 total N = 27)
6 (100) n (%): AESI: Eye disorders [1] | AESI: Patients with ≥1 AE [1] | Patients with ≥1 treatment-related TEAE [1]
3 days: median time to resolution of ocular events (cycle 1, range, 0-114 days)
16 n: AESI: Total number of AEs [1]
3 (100) n (%): Patients with ≥1 treatment-related TEAE (schedule 3 cohort 2, 4.8 mg/kg) | AESI: Eye disorders (schedule 3 cohort 4, 7.2 mg/kg) | AESI: Patients with ≥1 AE (schedule 3 cohort 4, 7.2 mg/kg) | Patients with ≥1 treatment-related TEAE (schedule 3 cohort 4, 7.2 mg/kg) | Patients with ≥1 treatment-related TEAE [2]
2 (67) n (%): AESI: Eye disorders (schedule 3 cohort 1, 3.6 mg/kg) | AESI: Patients with ≥1 AE (schedule 3 cohort 1, 3.6 mg/kg) | AESI: Vitreous floaters (schedule 3 cohort 1, 3.6 mg/kg) | Patients with ≥1 treatment-related TEAE (schedule 3 cohort 1, 3.6 mg/kg) | Treatment-related TEAE: Vitreous floaters (schedule 3 cohort 1, 3.6 mg/kg) | AESI: Eye disorders (schedule 3 cohort 2, 4.8 mg/kg) | AESI: Patients with ≥1 AE (schedule 3 cohort 2, 4.8 mg/kg) | Treatment-related TEAE: Diarrhea (schedule 3 cohort 4, 7.2 mg/kg) | AESI: Eye disorders [2] | AESI: Patients with ≥1 AE [2] | Treatment-related TEAE: QTc prolongation [2]
33.3% and 33%: treatment-related blurred vision (schedule 3)
1 (100) n (%): Patients with ≥1 treatment-related TEAE [3]
No deaths: deaths due to treatment-related TEAEs (all schedules)
3 (11) n (%): AESI: Vitreous floaters (schedule 3 total N = 27) | Treatment-related TEAE: Dyspepsia (schedule 3 total N = 27) | Treatment-related TEAE: QTc prolongation (schedule 3 total N = 27) | Treatment-related TEAE: Vitreous floaters (schedule 3 total N = 27)
4 (67) n (%): AESI: Blurred vision [1] | Treatment-related TEAE: Blurred vision [1] | Treatment-related TEAE: Dermatitis acneiform [1]
11 n: Total number of treatment-related TEAEs (schedule 3 cohort 1, 3.6 mg/kg) | AESI: Total number of AEs (schedule 3 cohort 3, 6.4 mg/kg)
8 (89) n (%): Patients with ≥1 treatment-related TEAE (schedule 3 cohort 3, 6.4 mg/kg)
1 (17) n (%): AESI: Detachment of retinal pigment epithelium [1] | AESI: Photopsia [1] | AESI: Retinal detachment [1] | AESI: Subretinal fluid [1] | AESI: Vitreous floaters [1] | Treatment-related TEAE: Dyspepsia [1] | Treatment-related TEAE: Photopsia [1] | Treatment-related TEAE: QTc prolongation [1] | Treatment-related TEAE: Retinal detachment [1] | Treatment-related TEAE: Subretinal fluid [1] | Treatment-related TEAE: Vitreous floaters [1]
7 (78) n (%): AESI: Eye disorders (schedule 3 cohort 3, 6.4 mg/kg) | AESI: Patients with ≥1 AE (schedule 3 cohort 3, 6.4 mg/kg)
1 (33) n (%): AESI: Subretinal fluid (schedule 3 cohort 1, 3.6 mg/kg) | Treatment-related TEAE: Subretinal fluid (schedule 3 cohort 1, 3.6 mg/kg) | AESI: Retinal detachment (schedule 3 cohort 2, 4.8 mg/kg) | AESI: Subretinal fluid (schedule 3 cohort 2, 4.8 mg/kg) | Treatment-related TEAE: Diarrhea (schedule 3 cohort 2, 4.8 mg/kg) | Treatment-related TEAE: Retinal detachment (schedule 3 cohort 2, 4.8 mg/kg) | Treatment-related TEAE: Subretinal fluid (schedule 3 cohort 2, 4.8 mg/kg) | AESI: Blurred vision (schedule 3 cohort 4, 7.2 mg/kg) | AESI: Detachment of retinal pigment epithelium (schedule 3 cohort 4, 7.2 mg/kg) | AESI: Macular edema (schedule 3 cohort 4, 7.2 mg/kg) | AESI: Photopsia (schedule 3 cohort 4, 7.2 mg/kg) | AESI: Retinal detachment (schedule 3 cohort 4, 7.2 mg/kg) | Treatment-related TEAE: Blurred vision (schedule 3 cohort 4, 7.2 mg/kg) | Treatment-related TEAE: Dermatitis acneiform (schedule 3 cohort 4, 7.2 mg/kg) | Treatment-related TEAE: Dyspepsia (schedule 3 cohort 4, 7.2 mg/kg) | Treatment-related TEAE: Infusion-related reaction (schedule 3 cohort 4, 7.2 mg/kg) | Treatment-related TEAE: Macular edema (schedule 3 cohort 4, 7.2 mg/kg) | Treatment-related TEAE: Photopsia (schedule 3 cohort 4, 7.2 mg/kg) | Treatment-related TEAE: Retinal detachment (schedule 3 cohort 4, 7.2 mg/kg) | AESI: Blurred vision [2] | AESI: Detachment of retinal pigment epithelium [2] | AESI: Photopsia [2] | AESI: Subretinal fluid [2] | Treatment-related TEAE: Blurred vision [2] | Treatment-related TEAE: Dermatitis acneiform [2] | Treatment-related TEAE: Infusion-related reaction [2] | Treatment-related TEAE: Photopsia [2] | Treatment-related TEAE: Subretinal fluid [2]
4 n: AESI: Total number of AEs (schedule 3 cohort 1, 3.6 mg/kg)
14 n: AESI: Total number of AEs (schedule 3 cohort 4, 7.2 mg/kg)
25 (93) n (%): Patients with ≥1 treatment-related TEAE (schedule 3 total N = 27)
11%: treatment-related QTc prolongation (schedule 3) | treatment-related dyspepsia (schedule 3) | treatment-related vitreous floaters (schedule 3)
19 n: Total number of treatment-related TEAEs (schedule 3 cohort 3, 6.4 mg/kg)
22 (82) n (%): AESI: Eye disorders (schedule 3 total N = 27) | AESI: Patients with ≥1 AE (schedule 3 total N = 27)
7%: grade ≥3 TEAE: infusion-related reaction (schedule 3) | grade ≥3 TEAE: respiratory tract infection (schedule 3)
33%: AESI blurred vision (schedule 3)
4 (15) n (%): AESI: Macular edema (schedule 3 total N = 27) | AESI: Photopsia (schedule 3 total N = 27) | AESI: Retinal detachment (schedule 3 total N = 27) | Treatment-related TEAE: Macular edema (schedule 3 total N = 27) | Treatment-related TEAE: Photopsia (schedule 3 total N = 27) | Treatment-related TEAE: Retinal detachment (schedule 3 total N = 27)
67%: patients with grade ≥3 TEAEs (schedule 3)
14 patients: dose interruptions due to toxicity (all schedules)
15%: patients discontinued owing to AEs (schedule 3) | patients with grade ≥3 treatment-related TEAEs (schedule 3) | treatment-related macular edema (schedule 3) | treatment-related photopsia (schedule 3) | treatment-related retinal detachment (schedule 3)
9 (33) n (%): AESI: Blurred vision (schedule 3 total N = 27) | Treatment-related TEAE: Blurred vision (schedule 3 total N = 27)
3 (33) n (%): AESI: Blurred vision (schedule 3 cohort 3, 6.4 mg/kg) | Treatment-related TEAE: Blurred vision (schedule 3 cohort 3, 6.4 mg/kg)
38 n: Total number of treatment-related TEAEs (schedule 3 cohort 4, 7.2 mg/kg)
no reports: retinal vein occlusion (all schedules)
82%: patients with at least one AESI (schedule 3)
2 n: AESI: Total number of AEs (schedule 3 cohort 2, 4.8 mg/kg)
2 (22) n (%): AESI: Subretinal fluid (schedule 3 cohort 3, 6.4 mg/kg) | Treatment-related TEAE: Infusion-related reaction (schedule 3 cohort 3, 6.4 mg/kg) | Treatment-related TEAE: Subretinal fluid (schedule 3 cohort 3, 6.4 mg/kg)
